pIC50: −log10 of the molar value. The source made the active and inactive calls. The rule behind the calls is not given here.
What was measured:
CD4+ve Th [1] = assay: Inhibition of anti-CD3/CD28 antibodies stimulated-IFN-gamma production in BALB/c mouse CD4+ T cells at 100 to 400 nM measured after 48 hrs by ELISA; type: functional, cell-based; conditions: dose 100-400 nM
Outline: (§1)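 Supernatants of BALB/c splenic CD4+ T cells, purified by immunomagnetic negative selection (>98% purity). Cells stimulated with anti-CD3 (5 µg/ml) plus anti-CD28 (2 µg/ml) in RPMI 1640 with 10% FBS and penicillin/streptomycin at 37 °C, 5% CO₂. Compound is given from DMSO stock diluted in medium at increasing concentrations for 48 h. Mouse IFN-γ or IL-4 measured by ELISA kit.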

CD4+ve Th [2] = assay: Inhibition of anti-CD3/CD28 antibodies stimulated-IL-4 production in BALB/c mouse CD4+ T cells at 100 to 400 nM measured after 48 hrs by ELISA; type: functional, cell-based; conditions: dose 100-400 nM; outline: as §1
[3] = Inhibition of anti-CD3/CD28 antibodies-stimulated BALB/c mouse CD4+ T cell activation assessed as frequency of CD4+/CD69+ T cells at 400 nM measured after 48 hrs by flow cytometric analysis (reference value: 14.9%); type: functional, CD4+ve Th; design: scale not given: the % may be the effect or the level left
Outline: (§2)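 Purified BALB/c splenic CD4+ T cells (negative selection) stimulated with anti-CD3 plus anti-CD28 in RPMI 1640/10% FBS with compound for 24 or 48 h. Cells Fc-blocked with anti-CD16/CD32, then stained with FITC-CD3, PE-CD25, APC-CD4 and BV421-CD69. Analyzed by flow cytometry. Data as mean ± SD; one-way ANOVA with Dunnett's test.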

[4] = target: T1, Tyrosine-protein kinase ZAP-70 (Homo sapiens, UniProt P43403); assay: Inhibition of N-terminal GST-fused human recombinant full length ZAP70 (1 to 619 residues) expressed in baculovirus-infected Sf21 cells using FAM-22 peptide as substrate preincubated with enzyme for 10 mins followed by substrate addition for 30 mins in presence of ATP by caliper mobility shift assay
T1 sequence (P43403 whole entry): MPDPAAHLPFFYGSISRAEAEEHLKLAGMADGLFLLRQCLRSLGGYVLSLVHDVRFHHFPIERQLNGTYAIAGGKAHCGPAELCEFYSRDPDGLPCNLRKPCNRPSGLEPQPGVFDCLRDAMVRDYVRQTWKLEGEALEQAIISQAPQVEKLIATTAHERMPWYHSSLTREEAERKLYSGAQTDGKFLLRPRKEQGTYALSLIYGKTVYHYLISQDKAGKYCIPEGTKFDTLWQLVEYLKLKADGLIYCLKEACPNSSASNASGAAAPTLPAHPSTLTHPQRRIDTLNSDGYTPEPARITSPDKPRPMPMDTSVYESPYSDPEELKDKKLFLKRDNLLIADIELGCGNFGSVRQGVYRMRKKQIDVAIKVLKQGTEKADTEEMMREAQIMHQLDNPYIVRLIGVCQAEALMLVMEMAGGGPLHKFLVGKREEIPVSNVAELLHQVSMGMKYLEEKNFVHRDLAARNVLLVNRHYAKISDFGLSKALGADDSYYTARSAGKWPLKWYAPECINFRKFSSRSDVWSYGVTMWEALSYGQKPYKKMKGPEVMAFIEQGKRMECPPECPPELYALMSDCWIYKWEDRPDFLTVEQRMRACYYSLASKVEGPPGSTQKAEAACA

[5] = target: Tyrosine-protein kinase SYK (Homo sapiens, UniProt P43405); assay: Inhibition of N-terminal GST-fused human recombinant full length SYK (1 to 635 residues) expressed in baculovirus-infected Sf21 cells using FAM-22 peptide as substrate preincubated with enzyme for 10 mins followed by substrate addition for 30 mins in presence of ATP by caliper mobility shift assay
[6] = target: Tyrosine-protein kinase ABL1 (Homo sapiens, UniProt P00519); assay: Inhibition of ABL (unknown origin)
[7] = target: Tyrosine-protein kinase BTK (Homo sapiens, UniProt Q06187); assay: Inhibition of BTK (unknown origin)
[8] = target: Tyrosine-protein kinase HCK (Homo sapiens, UniProt P08631); assay: Inhibition of HCK (unknown origin)
[9] = target: T2, Tyrosine-protein kinase ITK/TSK (Homo sapiens, UniProt Q08881); assay: Inhibition of ITK (unknown origin)
T2 sequence (Q08881 whole entry): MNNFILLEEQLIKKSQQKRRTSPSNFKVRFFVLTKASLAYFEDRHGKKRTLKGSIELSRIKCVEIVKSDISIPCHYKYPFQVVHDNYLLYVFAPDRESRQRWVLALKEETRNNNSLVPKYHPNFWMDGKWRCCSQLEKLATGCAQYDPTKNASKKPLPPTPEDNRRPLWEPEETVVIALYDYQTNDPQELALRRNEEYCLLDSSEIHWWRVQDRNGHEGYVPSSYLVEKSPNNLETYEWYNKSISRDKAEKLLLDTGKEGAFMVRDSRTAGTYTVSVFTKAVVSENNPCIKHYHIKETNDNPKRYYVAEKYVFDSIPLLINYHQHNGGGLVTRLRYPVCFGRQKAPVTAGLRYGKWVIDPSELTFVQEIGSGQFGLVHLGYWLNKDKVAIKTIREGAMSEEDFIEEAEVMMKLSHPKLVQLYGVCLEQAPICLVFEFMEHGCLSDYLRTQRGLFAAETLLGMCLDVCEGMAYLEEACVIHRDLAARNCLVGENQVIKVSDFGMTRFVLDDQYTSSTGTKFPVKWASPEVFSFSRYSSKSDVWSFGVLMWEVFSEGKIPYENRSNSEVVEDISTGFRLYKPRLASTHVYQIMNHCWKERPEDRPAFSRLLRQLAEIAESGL

[10] = target: Tyrosine-protein kinase JAK1 (Homo sapiens, UniProt P23458); assay: Inhibition of JAK1 (unknown origin)
[11] = target: Tyrosine-protein kinase JAK2 (Homo sapiens, UniProt O60674); assay: Inhibition of JAK2 (unknown origin)
[12] = target: Tyrosine-protein kinase Lck (Homo sapiens, UniProt P06239); assay: Inhibition of LCK (unknown origin)
[13] = target: Proto-oncogene tyrosine-protein kinase Src (Homo sapiens, UniProt P12931); assay: Inhibition of SRC (unknown origin)
[14] = target: Non-receptor tyrosine-protein kinase TYK2 (Homo sapiens, UniProt P29597); assay: Inhibition of TYK2 (unknown origin)
CD4+ve Th [15] = assay: Inhibition of anti-CD3/CD28 antibodies-stimulated BALB/c mouse CD4+ T cell proliferation measured after 48 hrs by [3H]thymidine incorporation based beta scintillation counting analysis; type: functional, tissue-based; conditions: dose 100-400 nM
Outline: (§3)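 Purified BALB/c splenic CD4+ T cells stimulated with anti-CD3 plus anti-CD28 in RPMI 1640/10% FBS with compound (DMSO stock diluted in medium). After 48 h, cultures pulsed with [³H]thymidine 0.5 µCi/well. Incorporated radioactivity counted by beta scintillation.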

[16] = Inhibition of anti-CD3/CD28 antibodies-stimulated BALB/c mouse CD4+ T cell proliferation at 400 nM measured after 48 hrs by [3H]thymidine incorporation based beta scintillation counting analysis; type: functional; conditions: CD4+ve Th; outline: as §3
CD4+ve Th [17] = assay: Inhibition of anti-CD3/CD28 antibodies-stimulated BALB/c mouse CD4+ T cell division measured after 72 hrs by CFSE-labeled flow cytometry; type: functional, tissue-based; conditions: dose 100-400 nM
Outline: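 Purified BALB/c CD4+ T cells labeled with CFSE at 37 °C for 5 min and washed in RPMI 1640/20% FBS. Cells cultured with anti-CD3 ([…]) plus anti-CD28 ([…]) in RPMI 1640/10% FBS with compound for 72 h. Division read as CFSE dilution by flow cytometry.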

[18] = target: T3, Tyrosine-protein kinase ZAP-70 (Homo sapiens) (UniProt P43403); assay: Covalent binding affinity at C346 residue of N-terminal GST-fused human recombinant full length ZAP70 (1 to 619 residues) expressed in baculovirus-infected Sf21 cells at 55 nM preincubated for 5 mins followed by DTT challenge for 10 mins and measured after 18 hrs following trypsin digestion by mass spectrometry; conditions: time 1095.0 min
T3 sequence (whole entry): T1 sequence (P43403 whole entry)
Outline: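 Recombinant ZAP-70 at 75 nM final in assay buffer (0.01% Triton X-100, 50 mM HEPES, 5 mM MgCl₂, 1 mM MnCl₂). Compound added to 55 nM final and incubated 5 min at 28 °C. DTT then added to 2 mM final for 10 min at room temperature. Trypsin digestion at 37 °C for 18 h, stopped with TFA, C18 desalting. Modified sites mapped by nano-LC–MS/MS.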

[19] = Inhibition of anti-CD3/CD28 antibodies-stimulated BALB/c mouse CD4+ T cell activation assessed as frequency of CD4+/CD69+ T cells at 200 nM measured after 48 hrs by flow cytometric analysis (reference value: 14.9%); type: functional, CD4+ve Th; design: scale not given: the % may be the effect or the level left; outline: as §2
[20] = Inhibition of anti-CD3/CD28 antibodies-stimulated BALB/c mouse CD4+ T cell activation assessed as frequency of CD4+/CD69+ T cells at 100 nM measured after 48 hrs by flow cytometric analysis (reference value: 14.9%); type: functional, CD4+ve Th; design: scale not given: the % may be the effect or the level left; outline: as §2
[21] = Inhibition of anti-CD3/CD28 antibodies-stimulated BALB/c mouse CD4+ T cell activation assessed as frequency of CD4+/CD69+ T cells at 100 nM measured after 24 hrs by flow cytometric analysis (reference value: 2.51%); type: functional, CD4+ve Th; design: scale not given: the % may be the effect or the level left; outline: as §2
[22] = Inhibition of anti-CD3/CD28 antibodies-stimulated BALB/c mouse CD4+ T cell activation assessed as frequency of CD4+/CD69+ T cells at 200 nM measured after 24 hrs by flow cytometric analysis (reference value: 2.51%); type: functional, CD4+ve Th; design: scale not given: the % may be the effect or the level left; outline: as §2
[23] = Inhibition of anti-CD3/CD28 antibodies-stimulated BALB/c mouse CD4+ T cell activation assessed as frequency of CD4+/CD69+ T cells at 400 nM measured after 24 hrs by flow cytometric analysis (reference value: 2.51%); type: functional, CD4+ve Th; design: scale not given: the % may be the effect or the level left; outline: as §2
CD4+ve Th [24] = assay: Inhibition of anti-CD3/CD28 antibodies-stimulated BALB/c mouse CD4+ T cell activation assessed as reduction in CD25 expression measured after 24 to 48 hrs by flow cytometric analysis; type: functional, tissue-based; conditions: time 24-48 hrs; outline: as §2

Tyrosine-protein kinase JAK2, sequence (O60674 whole entry): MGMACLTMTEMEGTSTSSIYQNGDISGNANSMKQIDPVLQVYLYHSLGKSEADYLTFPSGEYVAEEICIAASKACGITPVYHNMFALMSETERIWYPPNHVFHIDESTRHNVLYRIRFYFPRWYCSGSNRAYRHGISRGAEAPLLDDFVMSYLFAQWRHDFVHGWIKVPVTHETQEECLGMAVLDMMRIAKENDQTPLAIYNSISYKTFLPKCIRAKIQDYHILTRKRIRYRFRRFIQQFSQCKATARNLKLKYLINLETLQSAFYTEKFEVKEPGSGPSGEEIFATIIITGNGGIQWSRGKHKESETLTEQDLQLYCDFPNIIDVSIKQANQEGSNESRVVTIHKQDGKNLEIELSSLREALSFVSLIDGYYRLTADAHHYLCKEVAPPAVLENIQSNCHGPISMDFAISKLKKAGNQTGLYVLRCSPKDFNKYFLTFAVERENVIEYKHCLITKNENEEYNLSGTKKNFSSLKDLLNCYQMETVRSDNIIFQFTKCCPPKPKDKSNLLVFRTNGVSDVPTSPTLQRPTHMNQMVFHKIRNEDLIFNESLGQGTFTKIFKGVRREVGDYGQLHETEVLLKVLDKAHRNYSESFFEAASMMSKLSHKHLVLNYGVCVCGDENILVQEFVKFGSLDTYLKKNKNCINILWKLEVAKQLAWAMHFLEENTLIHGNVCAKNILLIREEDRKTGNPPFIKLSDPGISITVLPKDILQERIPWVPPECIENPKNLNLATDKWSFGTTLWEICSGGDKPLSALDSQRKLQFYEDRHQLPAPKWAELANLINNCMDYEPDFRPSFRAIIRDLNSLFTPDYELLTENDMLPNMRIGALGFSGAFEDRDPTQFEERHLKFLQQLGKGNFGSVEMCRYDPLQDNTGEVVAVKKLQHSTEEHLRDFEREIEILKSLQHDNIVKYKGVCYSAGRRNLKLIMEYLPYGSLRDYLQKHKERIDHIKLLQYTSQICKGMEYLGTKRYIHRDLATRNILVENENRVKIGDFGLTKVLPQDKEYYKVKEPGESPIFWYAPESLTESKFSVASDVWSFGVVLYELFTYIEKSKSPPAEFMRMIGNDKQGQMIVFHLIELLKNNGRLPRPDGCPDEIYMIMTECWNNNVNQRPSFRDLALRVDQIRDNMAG
Tyrosine-protein kinase Lck, sequence (P06239 whole entry): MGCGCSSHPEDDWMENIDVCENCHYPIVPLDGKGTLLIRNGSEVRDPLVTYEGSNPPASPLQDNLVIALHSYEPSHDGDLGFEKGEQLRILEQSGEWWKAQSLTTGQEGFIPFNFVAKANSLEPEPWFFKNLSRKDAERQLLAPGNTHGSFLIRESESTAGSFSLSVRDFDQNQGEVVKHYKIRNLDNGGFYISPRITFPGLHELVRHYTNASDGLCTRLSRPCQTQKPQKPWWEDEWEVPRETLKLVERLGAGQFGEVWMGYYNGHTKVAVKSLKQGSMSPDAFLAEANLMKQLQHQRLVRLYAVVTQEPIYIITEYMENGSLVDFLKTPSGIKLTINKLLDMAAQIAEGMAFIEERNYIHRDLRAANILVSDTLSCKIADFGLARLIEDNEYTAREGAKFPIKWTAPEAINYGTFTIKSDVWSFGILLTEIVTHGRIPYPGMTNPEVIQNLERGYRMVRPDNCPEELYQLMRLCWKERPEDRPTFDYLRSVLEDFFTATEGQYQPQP
Tyrosine-protein kinase BTK, sequence (Q06187 whole entry): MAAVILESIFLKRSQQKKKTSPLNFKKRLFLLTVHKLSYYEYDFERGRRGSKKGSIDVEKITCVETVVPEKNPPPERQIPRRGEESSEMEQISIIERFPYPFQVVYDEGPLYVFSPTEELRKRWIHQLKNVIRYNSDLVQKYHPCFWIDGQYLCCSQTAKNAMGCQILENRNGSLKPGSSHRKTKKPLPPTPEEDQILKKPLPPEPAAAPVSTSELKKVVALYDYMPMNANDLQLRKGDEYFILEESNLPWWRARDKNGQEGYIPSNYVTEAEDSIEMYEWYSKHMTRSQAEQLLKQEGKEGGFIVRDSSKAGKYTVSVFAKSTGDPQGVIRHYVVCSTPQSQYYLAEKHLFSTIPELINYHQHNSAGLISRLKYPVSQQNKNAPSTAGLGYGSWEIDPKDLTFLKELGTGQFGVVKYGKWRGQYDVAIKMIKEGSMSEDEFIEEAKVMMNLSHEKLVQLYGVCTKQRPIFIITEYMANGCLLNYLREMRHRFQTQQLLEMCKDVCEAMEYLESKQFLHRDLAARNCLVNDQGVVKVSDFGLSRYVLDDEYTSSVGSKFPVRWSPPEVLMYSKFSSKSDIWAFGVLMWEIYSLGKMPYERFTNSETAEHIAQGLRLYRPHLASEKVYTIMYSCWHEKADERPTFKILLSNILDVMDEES
Proto-oncogene tyrosine-protein kinase Src, sequence (P12931 2-536 limits assumed): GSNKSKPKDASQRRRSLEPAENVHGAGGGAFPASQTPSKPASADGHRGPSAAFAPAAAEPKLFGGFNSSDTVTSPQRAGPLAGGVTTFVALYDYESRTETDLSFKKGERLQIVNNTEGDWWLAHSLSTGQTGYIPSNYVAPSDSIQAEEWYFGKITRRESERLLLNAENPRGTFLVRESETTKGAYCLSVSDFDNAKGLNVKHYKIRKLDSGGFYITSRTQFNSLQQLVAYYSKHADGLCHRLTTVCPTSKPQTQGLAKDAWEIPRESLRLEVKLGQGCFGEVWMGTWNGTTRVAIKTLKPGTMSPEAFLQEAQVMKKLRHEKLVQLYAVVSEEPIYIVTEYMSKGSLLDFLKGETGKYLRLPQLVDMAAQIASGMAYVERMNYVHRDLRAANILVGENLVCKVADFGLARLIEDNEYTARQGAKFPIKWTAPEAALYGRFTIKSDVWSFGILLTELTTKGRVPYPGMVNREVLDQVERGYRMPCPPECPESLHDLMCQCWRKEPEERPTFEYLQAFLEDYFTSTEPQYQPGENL
Non-receptor tyrosine-protein kinase TYK2, sequence (P29597 whole entry): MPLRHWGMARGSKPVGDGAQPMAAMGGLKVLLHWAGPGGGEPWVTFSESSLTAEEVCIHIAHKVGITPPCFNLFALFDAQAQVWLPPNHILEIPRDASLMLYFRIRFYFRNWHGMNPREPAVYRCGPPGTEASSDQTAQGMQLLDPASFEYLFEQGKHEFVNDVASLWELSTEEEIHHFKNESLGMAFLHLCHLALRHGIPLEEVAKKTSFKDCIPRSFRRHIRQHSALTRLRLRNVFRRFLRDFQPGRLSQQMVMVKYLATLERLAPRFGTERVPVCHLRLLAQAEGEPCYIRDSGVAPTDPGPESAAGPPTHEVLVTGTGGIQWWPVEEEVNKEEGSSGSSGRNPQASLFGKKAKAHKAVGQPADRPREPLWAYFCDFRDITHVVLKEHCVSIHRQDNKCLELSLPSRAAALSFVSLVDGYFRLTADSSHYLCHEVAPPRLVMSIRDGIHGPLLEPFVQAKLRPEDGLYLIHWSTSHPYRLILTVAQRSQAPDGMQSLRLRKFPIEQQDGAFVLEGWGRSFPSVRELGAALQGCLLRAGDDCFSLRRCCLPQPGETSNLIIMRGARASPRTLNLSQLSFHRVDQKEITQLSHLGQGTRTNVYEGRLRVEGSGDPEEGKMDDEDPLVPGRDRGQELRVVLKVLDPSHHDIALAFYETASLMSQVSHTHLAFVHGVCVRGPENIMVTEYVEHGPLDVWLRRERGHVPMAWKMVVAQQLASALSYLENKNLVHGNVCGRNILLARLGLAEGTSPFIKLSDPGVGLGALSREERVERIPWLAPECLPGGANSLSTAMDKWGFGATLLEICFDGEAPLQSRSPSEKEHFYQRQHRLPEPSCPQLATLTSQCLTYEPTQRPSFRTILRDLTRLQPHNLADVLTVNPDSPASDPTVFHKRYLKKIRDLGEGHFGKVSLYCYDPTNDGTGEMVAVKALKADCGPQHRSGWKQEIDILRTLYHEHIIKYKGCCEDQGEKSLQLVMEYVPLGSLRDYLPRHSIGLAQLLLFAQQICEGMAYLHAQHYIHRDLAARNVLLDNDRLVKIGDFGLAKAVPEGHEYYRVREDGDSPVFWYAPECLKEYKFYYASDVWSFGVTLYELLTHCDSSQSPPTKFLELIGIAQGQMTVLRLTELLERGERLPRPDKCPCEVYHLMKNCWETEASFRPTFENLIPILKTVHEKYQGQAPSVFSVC
Tyrosine-protein kinase HCK, sequence (P08631 whole entry): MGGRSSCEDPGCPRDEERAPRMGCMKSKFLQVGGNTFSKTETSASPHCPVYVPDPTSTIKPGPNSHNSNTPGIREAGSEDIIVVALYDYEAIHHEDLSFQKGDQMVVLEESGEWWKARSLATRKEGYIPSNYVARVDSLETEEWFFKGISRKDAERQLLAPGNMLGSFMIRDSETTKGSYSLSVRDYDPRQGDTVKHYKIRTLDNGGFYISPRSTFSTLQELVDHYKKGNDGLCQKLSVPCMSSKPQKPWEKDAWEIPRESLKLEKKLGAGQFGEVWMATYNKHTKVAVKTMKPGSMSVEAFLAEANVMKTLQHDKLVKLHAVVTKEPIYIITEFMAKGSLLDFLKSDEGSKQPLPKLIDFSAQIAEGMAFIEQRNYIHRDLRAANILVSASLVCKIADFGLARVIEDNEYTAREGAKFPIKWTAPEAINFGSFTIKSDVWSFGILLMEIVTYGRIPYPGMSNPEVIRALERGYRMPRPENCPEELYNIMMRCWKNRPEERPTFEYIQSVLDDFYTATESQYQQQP

**Q.** For COc1cc(Nc2nc(NCc3cccc(NC(=O)CCl)c3)n3ccnc3c2C(N)=O)cc(OC)c1, which inhibition (CD4+ve Th [1]) is on record?
**A.** Active

**Q.** What about the inhibition (CD4+ve Th [2]) of the same molecule?
**A.** Active

**Q.** And the Activity [3]?
**A.** 3.64%

**Q.** And the pIC50 [4]?
**A.** 7.26

**Q.** And the pIC50 [5]?
**A.** < 6.00

**Q.** And the pIC50 [6]?
**A.** < 6.00

**Q.** What about the pIC50 [7] of the same molecule?
**A.** < 6.00

**Q.** What about the pIC50 [8] of the same molecule?
**A.** < 6.00

**Q.** What about the pIC50 [9] of the same molecule?
**A.** < 6.00

**Q.** And the pIC50 [10]?
**A.** < 6.00

**Q.** What about the pIC50 [11] of the same molecule?
**A.** < 6.00

**Q.** And the pIC50 [12]?
**A.** < 6.00

**Q.** And the pIC50 [13]?
**A.** < 6.00

**Q.** What about the pIC50 [14] of the same molecule?
**A.** < 6.00

**Q.** And the inhibition (CD4+ve Th [15])?
**A.** Dose-Dependent Effect

**Q.** And the inhibition at 0.4 µM [16]?
**A.** 100%

**Q.** And the inhibition (CD4+ve Th [17])?
**A.** Dose-Dependent Effect

**Q.** And the Activity [18]?
**A.** Active

**Q.** What about the Activity [19] of the same molecule?
**A.** 4.47%

**Q.** And the Activity [20]?
**A.** 9.83%

**Q.** And the Activity [21]?
**A.** 1.55%

**Q.** What about the Activity [22] of the same molecule?
**A.** 0.932%

**Q.** And the Activity [23]?
**A.** 0.925%

**Q.** And the inhibition (CD4+ve Th [24])?
**A.** Active

From ChEMBL document CHEMBL4819075, “Discovery of a potent, selective, and covalent ZAP-70 kinase inhibitor” (Eur J Med Chem, 2021)
